Experimental data reported in ChEMBL document CHEMBL3870358, “Covalent Guanosine Mimetic Inhibitors of G12C KRAS” (ACS Med Chem Lett, 2017).

Tests used:
[1] = system: GTPase KRas (Homo sapiens), P01116 [G12C]; assay: Binding affinity to GMP-stabilized FLAG-tagged KRAS G12C mutant (unknown origin) assessed as inactivation constant using desthiobiotin-GTP probe by alphascreen assay
Procedure, shortened: (§1)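 Nucleotide-free purified KRAS G12C, stabilized with excess GMP, incubated with compound. Remaining enzyme then labeled by a GTP-desthiobiotin acyl phosphate probe that reacts with Lys16, and detected with AlphaScreen reagents. Reaction rates were plotted against compound concentration and fit to kobs = kinact[I]/(Ki + [I]) to estimate kinact and Ki.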

[2] = system: GTPase KRas (Homo sapiens), P01116 [G12C]; assay: Binding affinity to GMP-stabilized FLAG-tagged KRAS G12C mutant (unknown origin) assessed as ratio of Kinact to Ki using desthiobiotin-GTP probe by alphascreen assay; procedure, shortened: as §1
GTPase KRas = GTPase KRas (Homo sapiens, UniProt P01116, G12C); assay: Binding affinity to GMP-stabilized FLAG-tagged KRAS G12C mutant (unknown origin) using desthiobiotin-GTP probe by alphascreen assay
Procedure, shortened: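 Nucleotide-free recombinant KRAS G12C purified and stabilised with excess GMP, incubated with compound, then probed with GTP-desthiobiotin acyl phosphate probe (reacts with Lys16). Desthiobiotinylated protein detected by AlphaScreen (ActivAlpha). Observed reaction rates plotted against compound concentration and fit to kobs = kinact[I]/(Ki + [I]) to extract kinact and Ki.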

[3] = system: GTPase KRas (Homo sapiens), P01116 [G12C]; assay: Binding affinity to recombinant GDP-loaded KRAS G12C mutant (unknown origin) assessed as half life at 115 uM by CPM-probe based fluorescence assay
Procedure, shortened: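 Chemosensor competition assay. Purified recombinant GDP-loaded KRAS G12C incubated with compound, then probed at several time points with a probe detecting free unreacted Cys12 thiol. Read-out combines GDP displacement kinetics with covalent inactivation.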

[4] = Binding affinity to Mg2+ ion assessed as compound concentration required to show half maximal Mg2+ dependent shift by 31P NMR analysis
[5] = Binding affinity to Mg2+ ion assessed as compound concentration required to reach Mg2+ dependent shift plateau by 31P NMR analysis

Sequence of GTPase KRas (P01116 whole entry G12C): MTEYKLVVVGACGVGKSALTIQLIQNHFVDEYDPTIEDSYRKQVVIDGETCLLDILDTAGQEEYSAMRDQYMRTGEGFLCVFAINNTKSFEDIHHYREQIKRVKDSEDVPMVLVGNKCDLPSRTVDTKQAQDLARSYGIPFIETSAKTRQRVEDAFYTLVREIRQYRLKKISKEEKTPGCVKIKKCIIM
Sequence of GTPase KRas (Homo sapiens), P01116 [G12C] (P01116 whole entry G12C): as above

Row | Activity [4] [equiv] | Activity [5] [equiv] | Compound | Kinact [1] [min⁻¹] | Ratio [2] [min⁻¹ µM⁻¹] | Ki (GTPase KRas) [nM] | T1/2 [3] [h]
1 | – | – | Nc1nc2c(ncn2[C@@H]2O[C@H](COP(=O)(O)CP(=O)(O)O[C@@H]3CC[C@H](NC(=O)CCl)C3)[C@@H](O)[C@H]2O)c(=O)[nH]1 (mixture of isomers) | 1 | 0.02 | 50000 | 42
2 | – | – | Nc1nc2c(ncn2[C@@H]2O[C@H](CNc3c(NCCCNC(=O)CCl)c(=O)c3=O)[C@@H](O)[C@H]2O)c(=O)[nH]1 | – | – | > 25000 | 13
3 | – | – | Nc1nc2c(ncn2[C@@H]2O[C@H](COP(=O)(O)CP(=O)(O)OCCNC(=O)CCl)[C@@H](O)[C@H]2O)c(=O)[nH]1 | 0.06 | 0.02 | 2700 | 2.1
4 | – | – | Nc1nc2c(ncn2[C@@H]2O[C@H](COP(=O)(O)CP(=O)(O)OCCCNC(=O)CCl)[C@@H](O)[C@H]2O)c(=O)[nH]1 | 0.07 | 0.2 | 374 | 2.5
5 | – | – | Nc1nc2c(ncn2[C@@H]2O[C@H](COP(=O)(O)CC(=O)OCCNC(=O)CCl)[C@@H](O)[C@H]2O)c(=O)[nH]1 | 0.055 | 0.003 | 15200 | 84
6 | – | – | Nc1nc2c(ncn2[C@@H]2O[C@H](COS(=O)(=O)NC(=O)OCCNC(=O)CCl)[C@@H](O)[C@H]2O)c(=O)[nH]1 | 0.24 | 0.05 | 5000 | 9.5
7 | 0.5 | 2 | Nc1nc2c(ncn2[C@@H]2O[C@H](COP(=O)(O)OP(=O)(O)O)[C@@H](O)[C@H]2O)c(=O)[nH]1 | – | – | – | –
8 | – | – | C=CC(=O)NCCOP(=O)(O)OP(=O)(O)OC[C@H]1O[C@@H](n2cnc3c(=O)[nH]c(N)nc32)[C@H](O)[C@@H]1O | 2.12 | 7.6 | 280 | 0.6
9 | – | – | Nc1nc2c(ncn2[C@@H]2O[C@H](COP(=O)(O)C(F)(F)P(=O)(O)OCCNC(=O)CCl)[C@@H](O)[C@H]2O)c(=O)[nH]1 | 0.365 | 0.9 | 380 | 4.2
10 | – | – | Nc1nc2c(ncn2[C@@H]2O[C@H](COP(=O)(O)C(F)P(=O)(O)OCCNC(=O)CCl)[C@@H](O)[C@H]2O)c(=O)[nH]1 (mixture of isomers) | 0.21 | 0.03 | 8000 | 6.6
11 | – | – | Nc1nc2c(ncn2[C@@H]2O[C@H](COP(=O)(O)CS(=O)(=O)NCCNC(=O)CCl)[C@@H](O)[C@H]2O)c(=O)[nH]1 | 0.33 | 0.2 | 1600 | 2.3
12 | – | – | CC(C)(CNC(=O)CCl)COP(=O)(O)CP(=O)(O)OC[C@H]1O[C@@H](n2cnc3c(=O)[nH]c(N)nc32)[C@H](O)[C@@H]1O | 0.14 | 0.028 | 5000 | 20
13 | – | – | Nc1nc2c(ncn2[C@@H]2O[C@H](COC(=O)CS(=O)(=O)NCCNC(=O)CCl)[C@@H](O)[C@H]2O)c(=O)[nH]1 | – | – | > 10000 | 24
14 | – | – | Nc1nc2c(ncn2[C@@H]2O[C@H](COC(=O)CP(=O)(O)OCCNC(=O)CCl)[C@@H](O)[C@H]2O)c(=O)[nH]1 | 0.053 | 0.02 | 2200 | 47
15 | 0.5 | 2 | Nc1nc2c(ncn2[C@@H]2O[C@H](COP(=O)(O)OP(=O)(O)OP(=O)(O)O)[C@@H](O)[C@H]2O)c(=O)[nH]1 | – | – | – | –
16 | – | – | COC(=O)/C=C/CCCOP(=O)(O)CP(=O)(O)OC[C@H]1O[C@@H](n2cnc3c(=O)[nH]c(N)nc32)[C@H](O)[C@@H]1O | – | – | > 20000 | 120
17 | – | – | Nc1nc2c(ncn2[C@@H]2O[C@H](COP(=O)(O)OP(=O)(O)OCCNC(=O)CCl)[C@@H](O)[C@H]2O)c(=O)[nH]1 | 0.86 | 95 | 9 | 0.68
18 | – | – | Nc1nc2c(ncn2[C@@H]2O[C@H](COP(=O)(O)CP(=O)(O)OC3CCN(C(=O)CCl)C3)[C@@H](O)[C@H]2O)c(=O)[nH]1 (stereo not given in full) | 2.2 | 2.4 | 920 | 1.1
19 | – | – | Nc1nc2c(ncn2[C@@H]2O[C@H](COP(=O)(O)CP(=O)(O)O[C@@H]3CC[C@@H](NC(=O)CCl)C3)[C@@H](O)[C@H]2O)c(=O)[nH]1 (mixture of isomers) | 2.3 | 0.06 | 36000 | 64
20 | – | – | Nc1nc2c(ncn2[C@@H]2O[C@H](COP(=O)(O)CP(=O)(O)OC3CCCN(C(=O)CCl)C3)[C@@H](O)[C@H]2O)c(=O)[nH]1 (mixture of isomers) | 0.55 | 0.16 | 3500 | 12

Row | Compound | Activity [4] [equiv] | Activity [5] [equiv] | Kinact [1] [min⁻¹] | Ratio [2] [min⁻¹ µM⁻¹] | Ki (GTPase KRas) [nM] | T1/2 [3] [h]
21 | Nc1nc2c(ncn2[C@@H]2O[C@H](COP(=O)(O)C(F)(F)P(=O)(O)OCCCNC(=O)CCl)[C@@H](O)[C@H]2O)c(=O)[nH]1 | < 20 | – | 0.3 | 0.8 | 382 | 1.06
